Compound activity from PubChem.
This is one part of a sample in which hits are shown more often than they occur.
KDM4C inh – KDM4C (human) demethylase inhibition; Q9H3R0; GST-KDM4C 2-372, H3K9me3 peptide, LANCE TR-FRET; inhibition, % at 12.5 µM; actives 0.15% (n = 96,000); AID 720574;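 active = mean replicate inhibition above about 25%, with at least 55% of replicates also reaching it, limit read from the data, passing the limit was not always enough; inconclusive = only one of those two conditions met; inactive = neither condition met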
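Compound: one test concentration per compound; Material: GST-GASC-1 enzyme fragment 2-372; Amount: GASC-1 enzyme at 10 nM final in reaction; Also added: H3K9me3 peptide substrate, Fe(II), 2-oxoglutarate; Technique: LANCE TR-FRET; Times: 30 min demethylation and 1 h detection at room temperature.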
T cruzi growth-1 – T. cruzi proliferation inhibition | T. cruzi beta-gal in NIH3T3, GalScreen luminescence, 90 h | inhibition, % at 8.34 µM | actives 5.9% (n = 77,000) | AID 624255;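 active = mean inhibition above about 93%, with at least 55% of replicates each passing it, limit read from the data, passing the limit was not always enough; inconclusive = only one of those two conditions holds; inactive = neither condition holds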
IDH1 mut inh – inhibitors of human IDH1 R132H; IDH1 R132H reductase, diaphorase/resazurin fluorescence, 60 min; inhibition, % at 10 µM; actives 0.18% (n = 70,000); AID 624101; in the data active = inhibition above about 34%; inconclusive = no clear call, values can overlap the other calls; inactive = below about 11%;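 note: 0% = DMSO and 100% = no enzyme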
Target sequence (O75874 whole entry R132H): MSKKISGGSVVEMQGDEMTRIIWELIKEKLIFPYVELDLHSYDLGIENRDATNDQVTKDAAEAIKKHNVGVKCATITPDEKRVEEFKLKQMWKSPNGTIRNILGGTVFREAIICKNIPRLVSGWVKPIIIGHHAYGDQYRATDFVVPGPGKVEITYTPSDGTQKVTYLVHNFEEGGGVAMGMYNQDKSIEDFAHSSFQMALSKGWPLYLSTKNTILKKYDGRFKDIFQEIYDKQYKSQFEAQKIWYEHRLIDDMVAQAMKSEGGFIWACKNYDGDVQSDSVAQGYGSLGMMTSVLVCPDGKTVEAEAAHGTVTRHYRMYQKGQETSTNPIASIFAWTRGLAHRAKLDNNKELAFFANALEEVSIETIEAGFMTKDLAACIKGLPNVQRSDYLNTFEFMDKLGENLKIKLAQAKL
T cruzi growth-2 – Trypanosoma cruzi proliferation inhibition; shares compounds with T cruzi growth-1; T. cruzi beta-gal in NIH3T3, GalScreen luminescence, 90 h; inhibition, % at 8.35 µM; actives 72% (n = 5,600);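 active = mean replicate inhibition above about 95% and at least 55% of replicates individually reaching it, limit read from the data; inconclusive = only one of the two criteria is met; inactive = neither criterion is met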
T cruzi growth-3 – blocks T. cruzi growth in NIH3T3 host cells | shares compounds with T cruzi growth-1 | T. cruzi beta-gal in NIH3T3, GalScreen luminescence, 90 h | inhibition, % at 2.09 µM | actives 21% (n = 5,600) | AID 651740;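 active = mean inhibition above about 95%, with at least 55% of replicates also reaching it, limit read from the data; inconclusive = meets just one of the two conditions; inactive = meets neither condition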;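 note: plate controls were neutral control median for no effect and positive control median for full effect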
NIH3T3 tox – NIH/3T3 (mouse) viability loss; shares compounds with T cruzi growth-1; NIH/3T3 viability, CellTiter-Glo ATP luminescence, 90 h; cytotoxicity (signal decrease), % at 8.35 µM; actives 14% (n = 5,600); AID 651742;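 active = mean signal decrease across replicates above about 35% based on untreated-well scatter, with enough replicates individually passing, limit read from the data; inconclusive = no rule stated though some were filed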;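 note: 0% = median of neutral control wells and 100% = median of positive control wells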
NIH3T3 tox 2 – NIH/3T3 (mouse) viability loss; AID 651744; shares compounds with T cruzi growth-1; actives 56% (n = 5,600); inhibition, % at 24.9 µM; NIH/3T3 viability, CellTiter-Glo ATP luminescence, 90 h;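 active = mean loss of cell viability signal at or above a set limit, and enough replicates individually reaching it; inconclusive = meets only the mean limit or only the replicate share; inactive = meets neither condition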;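 note: 0% = median of neutral control wells and 100% = median of positive control wells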
Starred values were filed as active, the others as inactive; ? = inconclusive; nt = not tested or not shown.

SMILES	KDM4C inh	T cruzi growth-1	IDH1 mut inh	T cruzi growth-2	T cruzi growth-3	NIH3T3 tox	NIH3T3 tox 2
C[C@@H]1CN([C@H](C)CO)S(=O)(=O)c2ccc(C#CC(C)(C)O)cc2O[C@H]1CN(C)Cc1ccccc1	nt	75	nt	nt	nt	nt	nt
Cc1ccc(S(=O)(=O)c2nc(-c3ccccc3Cl)oc2NCC2CCCO2)cc1 (stereo not given)	nt	nt	-1	nt	nt	nt	nt
COCC#Cc1ccc2c(c1)O[C@@H](CN(C)C(=O)Nc1ccc(OC)cc1)[C@H](C)CN([C@@H](C)CO)S2(=O)=O	-2	-84	0	nt	nt	nt	nt
C[C@@H]1CN([C@@H](C)CO)S(=O)(=O)c2ccc(-c3ccncc3)cc2O[C@H]1CN(C)C(=O)C1CCC1	2	108*	8	103*	78	5	46*
COc1ccccc1CNC(=O)C[C@H]1CC[C@H]2[C@@H](COC[C@H](O)CN2Cc2ccc3c(c2)OCO3)O1	1	104*	nt	43	20	11	15
O=C(CCCOc1ccc(Cl)cc1Cl)Nc1c[nH]c(=O)[nH]c1=O	nt	nt	0	nt	nt	nt	nt
O=C(C1CCC1)N1CC[C@@H]2[C@@H](CO)Nc3ccc(-c4cccc(F)c4)cc3[C@@H]21	1	75	nt	nt	nt	nt	nt
Cc1noc(C)c1NC(=O)Nc1ccc2c(c1)C(=O)N(C)[C@H]1CC[C@@H](CC(=O)N[C@@H]3CCN(Cc4ccccc4)C3)O[C@@H]1CO2	0	-11	nt	nt	nt	nt	nt
N#Cc1c(C(F)(F)F)cc(-c2ccco2)nc1SCC(=O)Nc1cccc(C(F)(F)F)c1	nt	nt	0	nt	nt	nt	nt
C[C@H]1CN([C@@H](C)CO)C(=O)c2cccc(NC(=O)c3ccncc3)c2O[C@@H]1CN(C)Cc1ccc(C(=O)Nc2ccccc2N)cc1	0	98*	0	108*	101*	6	47*
COc1cccc(CN2CCCCN3[C@H](C2)[C@@H](c2ccc(C#Cc4cccnc4)cc2)[C@@H]3CO)c1	0	117*	nt	94	102*	26	104*
O=C(CN1C2=NCCN2c2ccccc21)c1ccc(Cl)cc1Cl	nt	nt	-4	nt	nt	nt	nt
Cc1ccc(S(=O)(=O)Nc2ccc3c(c2)C(=O)N([C@@H](C)CO)C[C@@H](C)[C@@H](CN(C)C(=O)Nc2ccc(F)cc2)OCCCC[C@H](C)O3)cc1	0	-2	1	nt	nt	nt	nt
COc1ccc(S(=O)(=O)N(C)C[C@H]2Oc3ccc(NC(=O)Cc4cn(C)c5ccccc45)cc3C(=O)N([C@@H](C)CO)C[C@H]2C)cc1	1	99*	-6	108*	29	9	61*
COCC(=O)N1CCCCN2[C@@H](CO)[C@@H](c3ccc(C#Cc4ccc(OC)cc4)cc3)[C@@H]2C1	-1	71	nt	nt	nt	nt	nt
C[C@H](CO)N1C[C@H](C)[C@@H](CN(C)Cc2ccccc2F)Oc2ncc(/C=C/c3ccccc3)cc2C1=O	0	120*	0	108*	87	-22	104*
C[C@@H]1CCCCO[C@@H](CN(C)Cc2ccc(C(=O)O)cc2)[C@@H](C)CN([C@H](C)CO)C(=O)c2cc(NC(=O)C3CCCCC3)ccc2O1	1	-17	3	nt	nt	nt	nt
C[C@@H]1CN([C@H](C)CO)C(=O)Cc2cc(NC(=O)C3CCCCC3)ccc2O[C@@H]1CN(C)Cc1ccc2c(c1)OCO2	3	29	nt	nt	nt	nt	nt
CNC[C@@H]1OCCCC[C@H](C)Oc2ccc(NS(=O)(=O)c3ccc(C)cc3)cc2C(=O)N([C@@H](C)CO)C[C@H]1C	-1	78	nt	nt	nt	nt	nt
N#C[C@@H]1[C@H](c2ccc(C#CCC3CCCC3)cc2)[C@H](CO)N1C(=O)CN1CCOCC1	-2	?	nt	102*	107*	22	77*
Cc1ccc2nc(-c3ccc(NC(=O)COc4ccc([N+](=O)[O-])cc4)cc3)sc2c1	nt	nt	1	nt	nt	nt	nt
CC(C)NC(=O)N1[C@H](C#N)[C@@H](c2ccc(C#CC3CCCC3)cc2)[C@@H]1CO	-2	99*	nt	106*	70	7	-21
Cc1ccc(Cl)cc1NC(=O)Cn1cnc2ccccc2c1=O	nt	nt	0	nt	nt	nt	nt
Cc1ccc(NC(=O)CCn2nc(-c3ccccc3)c3ccccc3c2=O)cc1	nt	nt	1	nt	nt	nt	nt
COC(=O)c1c(NC(=O)CSc2ncnc3sc(C)c(C)c23)sc(C)c1C	nt	nt	1	nt	nt	nt	nt
SMILES	KDM4C inh	T cruzi growth-1	IDH1 mut inh	T cruzi growth-2	T cruzi growth-3	NIH3T3 tox	NIH3T3 tox 2
Cc1cccc(-c2ccc([C@@H]3[C@@H](CO)N4CCCCN(C(=O)c5ccncc5)C[C@H]34)cc2)c1	-1	31	nt	nt	nt	nt	nt
COc1ccccc1NC(=O)COc1ccc(C(=O)Nc2cccc(C(F)(F)F)c2)cc1	nt	nt	0	nt	nt	nt	nt
COCC#Cc1ccc2c(c1)O[C@H](CN(C)Cc1ccccc1)[C@H](C)CN([C@H](C)CO)S2(=O)=O	2	39	1	nt	nt	nt	nt
CN(C)CC#Cc1ccc([C@H]2[C@H](CO)N3CCCCN(C(=O)Nc4cc(F)ccc4F)C[C@@H]23)cc1	5	105*	nt	99*	43	24	58*
C[C@H](CO)N1C[C@H](C)[C@@H](CN(C)Cc2ccc3c(c2)OCO3)Oc2ccc(NC(=O)C3CCCCC3)cc2CC1=O	2	100*	1	103*	70	5	28*
CCCC#Cc1ccc([C@@H]2[C@@H](CO)N(C(=O)C3CCCC3)[C@H]2C#N)cc1	0	100*	nt	97*	98*	-1	5
Cn1c(SCC(=O)Nc2ccc(C(=O)O)cc2)nnc1-c1ccc(Br)cc1	nt	nt	0	nt	nt	nt	nt
C[C@@H]1CN([C@H](C)CO)C(=O)c2cc(NC(=O)Nc3ccc(C(F)(F)F)cc3)ccc2O[C@@H](C)CCCCO[C@H]1CN(C)Cc1ccc(C(F)(F)F)cc1	-2	84	1	nt	nt	nt	nt
C[C@@H]1CCCCO[C@H](CN(C)S(=O)(=O)c2ccc(F)cc2)[C@H](C)CN([C@@H](C)CO)C(=O)c2cc(NC(=O)Nc3ccc4c(c3)OCO4)ccc2O1	-2	100*	nt	102*	72	-18	12
CCCNC(=O)N1CC[C@@H]2[C@H]1c1cc(-c3ccccc3)ccc1N(C)[C@H]2CO	4	?	nt	108*	104*	8	12
C[C@@H]1CCCCO[C@@H](CN(C)C(=O)Cc2ccccc2)[C@H](C)CN([C@H](C)CO)C(=O)c2cc(NC(=O)NC3CCCCC3)ccc2O1	1	100*	0	108*	26	10	26*
COc1cccc(C(=O)Nc2ccc3c(c2)OC[C@@H](C)N(CCc2ccccc2)C[C@@H](C)[C@@H](OC)CN(C)C3=O)c1	1	68	0	nt	nt	nt	nt
COCC#Cc1ccc([C@@H]2[C@H](CO)N3CCCCN(S(=O)(=O)c4ccccc4C)C[C@@H]23)cc1	-1	27	nt	nt	nt	nt	nt
COCC#Cc1ccc([C@@H]2[C@H](CO)N3CCCCN(Cc4ccncc4)C[C@@H]23)cc1	2	17	nt	nt	nt	nt	nt
C[C@@H]1CN([C@H](C)CO)C(=O)c2cc(NS(C)(=O)=O)ccc2O[C@@H](C)CCCCO[C@@H]1CN(C)C(=O)CCCN(C)C	1	100*	nt	54	0	18	-2
COc1ccc(NC(=O)N(C)C[C@H]2Oc3cc(-c4ccc(C)cc4)ccc3S(=O)(=O)N([C@@H](C)CO)C[C@@H]2C)cc1	-1	126*	0	107*	60	-9	37*
